What was measured:
[1] = test system: Plasmodium falciparum; assay: Antimalarial activity against chloroquine-resistant Plasmodium falciparum Dd2 assessed as parasite growth inhibition after 72 hrs by SYBR Green 1 assay; format: functional; details: Dd2, 72 h
Method in brief: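 Viability was read by SYBR Green I DNA quantitation and normalized to DMSO-treated untreated controls. IC50 came from nonlinear regression, averaging at least three independent experiments run in triplicate, with standard deviations.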

[2] = Selectivity index, ratio of IC50 for human WI38 cells to IC50 for chloroquine-resistant Plasmodium falciparum Dd2; format: toxicity; details: read-out: Ratio IC50
[3] = test system: WI-38; assay: Cytotoxicity against human WI38 cells after 24 hrs by resazurin assay; details: WI-38, 24 h

Question: With CO[C@]12OC(=O)C(C)=C1C1=C3[C@](C)([C@@H]4C[C@@H]4[C@@]3(O)C[C@@H]3[C@]14OC(=O)C1=C4C[C@H]4[C@](O)(COC(=O)/C(C)=C/COC(=O)CCC(=O)OC1)[C@H]1C[C@H]1[C@]34C)[C@H]2O as the compound, how does the IC50 [1] read?
Answer: > 25000 nM

Question: For C=C1[C@H]2C[C@H]2[C@@]2(C)[C@H]1[C@@H](OC(C)=O)C1=C(C)C(=O)O[C@@]13C1=C4[C@](C)([C@@H]5C[C@@H]5[C@@]4(O)C[C@H]32)[C@@H](O)C(=O)/C1=C(/C)C(=O)OC, which IC50 [1] is on record?
Answer: > 25000 nM

Question: For COC(=O)/C(C)=C1\C(=O)[C@H](O)[C@]2(C)C3=C(C[C@@H]4[C@]5(OC(=O)C(CO)=C5C[C@H]5[C@H](COC(C)=O)[C@H]6C[C@H]6[C@]45C)[C@H]31)[C@H]1C[C@H]12, which IC50 [1] is on record?
Answer: 580 nM

Question: With COC(=O)CCC(=O)OCC1=C2C[C@H]3[C@](O)(COC(=O)/C=C(\C)C=O)[C@H]4C[C@H]4[C@]3(C)[C@@H]3CC4=C5[C@H](/C(=C(\C)C(=O)OC)C(=O)[C@H](O)[C@@]5(C)[C@@H]5C[C@H]45)[C@]23OC1=O as the compound, how does the IC50 [1] read?
Answer: 5.2 nM

Question: What about the selectivity ratio [2] of the same compound?
Answer: 1700

Question: And the IC50 [3]?
Answer: 8840 nM

Question: Which IC50 [1] does the source give for COC(=O)CCC(=O)OCC1=C2C[C@H]3[C@](O)(COC(=O)/C=C(\C)CO)[C@H]4C[C@H]4[C@]3(C)[C@@H]3C=C4C5=C(C6=C(C)C(=O)O[C@]6(O)[C@H](O)[C@@]5(C)[C@@H]5C[C@H]45)[C@]23OC1=O here?
Answer: 198 nM

Question: Which IC50 [1] does the source give for COC(=O)/C(C)=C1\C(=O)[C@H](O)[C@]2(C)C3=C(C[C@@H]4[C@]5(OC(=O)C(CO)=C5C[C@H]5[C@](O)(CO)[C@H]6C[C@H]6[C@]45C)[C@H]31)[C@H]1C[C@H]12 here?
Answer: 4600 nM

Question: Which IC50 [1] does the source give for C=C1[C@H]2C[C@H]2[C@@]2(C)[C@H]1[C@@H](OC(C)=O)C1=C(C)C(=O)O[C@@]13C1=C4[C@@](C)(C(=O)[C@@]5(O)OC(=O)C(C)=C15)[C@@H]1C[C@@H]1[C@@]4(O)C[C@H]32 here?
Answer: > 25000 nM

Question: Which IC50 [1] does the source give for C=C1[C@H]2C[C@H]2[C@@]2(C)[C@H]1[C@@H](OC(C)=O)C1=C(C)C(=O)O[C@@]13C1=C4[C@](O)(C[C@H]32)[C@H]2C[C@H]2[C@]4(C)CC(=O)/C1=C(/C)C(=O)OC here?
Answer: > 25000 nM

Question: For COC(=O)/C(C)=C1\C(=O)[C@H](O)[C@]2(C)C3=C(C[C@@H]4[C@]5(OC(=O)C(CO)=C5C[C@H]5[C@](O)(COC(=O)C=C(C)C)[C@H]6C[C@H]6[C@]45C)[C@H]31)[C@H]1C[C@H]12, which IC50 [1] is on record?
Answer: 211 nM

Question: Which IC50 [1] does the source give for COC(=O)/C(C)=C1\C(=O)[C@H](O)[C@]2(C)C3=C1[C@]14OC(=O)C(C)=C1C[C@H]1[C@](O)(CO)[C@H]5C[C@H]5[C@]1(C)[C@@H]4C[C@]3(OO)[C@H]1C[C@H]12 here?
Answer: 5300 nM

Question: Which IC50 [1] does the source give for C=C1C(=O)O[C@]23C4=C5C(=O)[C@H](O)[C@]6(C)C4=C(C[C@H]2[C@]2(C)C(C[C@]13[C@]5(C)C(=O)OC)[C@](O)(COC(=O)/C(C)=C/C)[C@H]1C[C@H]12)[C@H]1C[C@H]16 (some centres undefined) here?
Answer: 4700 nM

Question: With COC(=O)/C(C)=C1\C(=O)[C@H](O)[C@]2(C)C3=C1[C@]14OC(=O)C5=C1C[C@H]1[C@](O)(COC(=O)/C(C)=C/COC(=O)CCC(=O)OC5)[C@H]5C[C@H]5[C@]1(C)[C@@H]4C[C@]3(O)[C@H]1C[C@H]12 as the compound, how does the IC50 [1] read?
Answer: > 25000 nM

Question: Which results are given for COC(=O)CCC(=O)OCC1=C2C[C@H]3[C@](O)(COC(=O)/C=C(\C)CO)[C@H]4C[C@H]4[C@]3(C)[C@@H]3C[C@@]4(OO)C5=C(/C(=C(\C)C(=O)OC)C(=O)[C@H](O)[C@@]5(C)[C@@H]5C[C@@H]54)[C@]23OC1=O?
Answer: IC50 [1]: 43 nM; IC50 [3]: > 100000 nM

Question: With COC(=O)/C(C)=C1\C(=O)[C@H](O)[C@]2(C)C3=C(C[C@@H]4[C@]5(OC(=O)C(CO)=C5C[C@H]5[C@H](CO)[C@H]6C[C@H]6[C@]45C)[C@H]31)[C@H]1C[C@H]12 as the compound, how does the IC50 [1] read?
Answer: 11400 nM

Question: For COC(=O)CCC(=O)OCC1=C2C[C@H]3[C@](O)(COC(=O)/C=C(\C)CO)[C@H]4C[C@H]4[C@]3(C)[C@@H]3C[C@@]4(OO)C5=C(C6=C(C)C(=O)O[C@]6(O)[C@H](O)[C@@]5(C)[C@@H]5C[C@@H]54)[C@]23OC1=O, which IC50 [1] is on record?
Answer: 94 nM

Question: Which IC50 [1] does the source give for C[C@@]12C=C3OC(=O)C(CO)=C3C[C@H]1[C@@H](CO)[C@H]1C[C@H]12 here?
Answer: > 25000 nM

Question: With COC(=O)CCC(=O)OC/C(C)=C/C(=O)OC[C@]1(O)[C@H]2C[C@H]2[C@]2(C)[C@@H]3CC4=C5[C@H](/C(=C(\C)C(=O)OC)C(=O)[C@H](O)[C@@]5(C)[C@@H]5C[C@H]45)[C@@]34OC(=O)C(CO)=C4C[C@@H]12 as the compound, how does the IC50 [1] read?
Answer: 19 nM

Question: And the selectivity ratio [2]?
Answer: 163

Question: And the IC50 [3]?
Answer: 3090 nM

Question: Which IC50 [1] does the source give for COC(=O)/C(C)=C1\C(=O)[C@H](O)[C@]2(C)C3=C(C[C@@H]4[C@]5(OC(=O)C(CO)=C5C[C@H]5[C@](O)(COC(=O)/C=C(\C)CO)[C@H]6C[C@H]6[C@]45C)[C@H]31)[C@H]1C[C@H]12 here?
Answer: 111 nM

Question: Which IC50 [1] does the source give for CC1=C2CC3=C(C)[C@H]4C[C@H]4[C@]3(C)C[C@@H]2OC1=O here?
Answer: > 25000 nM

Question: For C=C1[C@@H]2C[C@@H]2[C@]2(C)[C@@H]3CC4=C5[C@H](/C(=C(\C)C(=O)OC)C(=O)[C@H](O)[C@@]5(C)[C@@H]5C[C@H]45)[C@@]34OC(=O)C(C)=C4C[C@@H]12, which IC50 [1] is on record?
Answer: 1500 nM

Question: With CC1=C2C3=C4[C@](C)([C@@H]5C[C@@H]5[C@@]4(O)C[C@@H]4[C@]35OC(=O)C3=C5C[C@H]5[C@](O)(COC(=O)/C=C(\C)COC(=O)CCC(=O)OC3)[C@H]3C[C@H]3[C@]45C)[C@@H](O)[C@@]2(O)OC1=O as the compound, how does the IC50 [1] read?
Answer: 7100 nM

Question: For COC(=O)/C(C)=C1\C(=O)[C@H](O)[C@]2(C)C3=C(C[C@@H]4[C@]5(OC(=O)C6=C5C[C@H]5[C@](O)(COC(=O)/C(C)=C/COC(=O)[C@@H](O)CC(=O)OC6)[C@H]6C[C@H]6[C@]45C)[C@H]31)[C@H]1C[C@H]12, which IC50 [1] is on record?
Answer: 13 nM

Question: What about the selectivity ratio [2] of the same compound?
Answer: 134

Question: What about the IC50 [3] of the same compound?
Answer: 1740 nM

Question: With COC(=O)CCC(=O)OC/C(C)=C/C(=O)OC[C@]1(O)[C@H]2C[C@H]2[C@]2(C)[C@@H]3C[C@@]4(OO)C5=C(/C(=C(\C)C(=O)OC)C(=O)[C@H](O)[C@@]5(C)[C@@H]5C[C@@H]54)[C@@]34OC(=O)C(CO)=C4C[C@@H]12 as the compound, how does the IC50 [1] read?
Answer: 30 nM

Question: What about the selectivity ratio [2] of the same compound?
Answer: 18

Question: And the IC50 [3]?
Answer: 530 nM

Question: With CC1=C2[C@H]3[C@@H]4C(=C[C@@H]5[C@]36OC(=O)C(CO)=C6C[C@H]3[C@](O)(COC(=O)/C=C(\C)CO)[C@H]6C[C@H]6[C@]53C)[C@H]3C[C@H]3[C@]4(C)[C@@H](O)[C@@]2(O)OC1=O as the compound, how does the IC50 [1] read?
Answer: 9900 nM

Question: For CC(=O)OC[C@H]1[C@H]2C[C@H]2[C@]2(C)C=C3OC(=O)C(CO)=C3C[C@@H]12, which IC50 [1] is on record?
Answer: > 25000 nM

Question: With COC(=O)/C(C)=C1\C(=O)[C@H](O)[C@]2(C)C3=C(C[C@@H]4[C@]5(OC(=O)C(COC(C)=O)=C5C[C@H]5[C@](O)(COC(=O)C=C(C)C)[C@H]6C[C@H]6[C@]45C)[C@H]31)[C@H]1C[C@H]12 as the compound, how does the IC50 [1] read?
Answer: 860 nM

Question: With COC(=O)/C(C)=C1\C(=O)[C@H](O)[C@]2(C)C3=C(C[C@@H]4[C@]5(OC(=O)C(C)=C5C[C@H]5[C@H](COC(C)=O)[C@H]6C[C@H]6[C@]45C)[C@H]31)[C@H]1C[C@H]12 as the compound, how does the IC50 [1] read?
Answer: 1800 nM

Question: With COC(=O)/C(C)=C1\C(=O)[C@H](O)[C@]2(C)C3=C1[C@]14OC(=O)C5=C1C[C@H]1[C@](O)(COC(=O)/C=C(\C)COC(=O)CCC(=O)OC5)[C@H]5C[C@H]5[C@]1(C)[C@@H]4C[C@]3(OO)[C@H]1C[C@H]12 as the compound, how does the IC50 [1] read?
Answer: 474 nM

Question: Which IC50 [1] does the source give for C[C@@H]1CC[C@H]2[C@@H](C)C(=O)O[C@@H]3O[C@@]4(C)CC[C@@H]1[C@]32OO4 [ARTEMISININ] here?
Answer: 4 nM

Question: With CC1=C2C3=C4[C@](C)([C@@H]5C[C@@H]5[C@@]4(O)C[C@@H]4[C@]35OC(=O)C3=C5C[C@H]5[C@](O)(COC(=O)/C(C)=C/COC(=O)CCC(=O)OC3)[C@H]3C[C@H]3[C@]45C)[C@@H](O)[C@@]2(O)OC1=O [CHLORAMULTILIDE C] as the compound, how does the IC50 [1] read?
Answer: > 25000 nM

Question: Which IC50 [1] does the source give for C/C=C(\C)C(=O)OC[C@]1(O)[C@H]2C[C@H]2[C@]2(C)[C@@H]3C[C@@]4(O)C5=C(C6=C(C)C(=O)O[C@]6(O)[C@H](O)[C@@]5(C)[C@@H]5C[C@@H]54)[C@@]34OC(=O)C(CO)=C4C[C@@H]12 [CHLORAMULTILIDE D] here?
Answer: > 25000 nM

Question: Which IC50 [1] does the source give for C/C=C(\C)C(=O)OC[C@]1(O)[C@H]2C[C@H]2[C@]2(C)[C@@H]3CC4=C5[C@H](/C(=C(\C)C(=O)OC)C(=O)[C@H](O)[C@@]5(C)[C@@H]5C[C@H]45)[C@@]34OC(=O)C(C)=C4C[C@@H]12 [SARCANDROLIDE A] here?
Answer: 320 nM

Question: With COC(=O)/C(C)=C1\C(=O)[C@H](O)[C@]2(C)C3=C(C[C@@H]4[C@]5(OC(=O)C(CO)=C5C[C@H]5[C@](O)(COC(=O)/C(C)=C/CO)[C@H]6C[C@H]6[C@]45C)[C@H]31)[C@H]1C[C@H]12 [SARCANDROLIDE B] as the compound, how does the IC50 [1] read?
Answer: 265 nM

Question: With C/C=C(\C)C(=O)OC[C@]1(O)[C@H]2C[C@H]2[C@]2(C)[C@@H]3C[C@@]4(O)C5=C(C6=C(C)C(=O)O[C@]6(O)[C@H](O)[C@@]5(C)[C@@H]5C[C@@H]54)[C@@]34OC(=O)C(COC(C)=O)=C4C[C@@H]12 [SARCANDROLIDE D] as the compound, how does the IC50 [1] read?
Answer: > 25000 nM

Question: For C/C=C(\C)C(=O)OC[C@]1(O)[C@H]2C[C@H]2[C@]2(C)[C@@H]3C[C@@]4(O)C5=C(/C(=C(\C)C(=O)OC)C(=O)[C@H](O)[C@@]5(C)[C@@H]5C[C@@H]54)[C@@]34OC(=O)C(COC(C)=O)=C4C[C@@H]12 [SARCANDROLIDE E], which IC50 [1] is on record?
Answer: > 25000 nM

Reference: ChEMBL document CHEMBL4004786, “Nanomolar Antimalarial Agents against Chloroquine-Resistant Plasmodium falciparum from Medicinal Plants and Their Structure-Activity Relationships” (J Nat Prod, 2017)
